By logP is commonly meant the decadic logarithm of the partition coefficient of the neutral form, usually between octanol and water. Higher therefore signals a more lipophilic compound. By MIC is commonly meant the least concentration at which growth counts as inhibited. Lower therefore signals inhibition by little substance.

Series [1] can be described thus: Lipophilicity, log P of the compound. In kind it is physicochemical. Particulars: octanol/water.
Series [2] concerns Mycobacterium tuberculosis. Nature of the series: Antimycobacterial activity against Mycobacterium tuberculosis H37Rv ATCC 27294 after 28 days by agar dilution method. The settings on record: H37Rv ATCC 27294, 672 h. In kind it is functional. The essentials: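 Compounds and reference drugs were tenfold serially diluted into Middlebrook 7H11 agar with OADC supplement. The inoculum came from fresh 7H11/OADC slants, was adjusted to 1 mg/mL (wet weight) in 0.05% Tween 80 saline, and was diluted 10^-2 to give 10^7 cfu/mL. Bacterial suspension was spotted onto the drug-containing agar tubes, incubated at 37 C, and final readings were taken after 28 days.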
(In general: In agar dilution, organisms are placed on agar that contains the substance at set levels.)

In brackets after ≈: the same amount, converted by molar mass.

Compound `COc1cccc2c1OC/C(=C\c1ccc3oc4ccccc4c3c1)C2=O` registered a lipophilicity (logP) in series [1] of 3.56. For the same compound, it took 25 µg/mL (≈ 70.2 µM) to inhibit growth in series [2] (MIC).

In series [1], `CC(C)(C)c1ccc2c(c1)C(=O)/C(=C/c1ccc3oc4ccccc4c3c1)CO2` showed a lipophilicity (logP) of 5.39. This compound also had an MIC in series [2] of 25 µg/mL (≈ 65.4 µM).

As to `O=C1/C(=C/c2ccc3oc4ccccc4c3c2)COc2ccc(F)cc21`, the logP in series [1] worked out at 3.84. This compound also gave an MIC in series [2] of 12.5 µg/mL (≈ 36.3 µM).

For `O=C1/C(=C/c2ccc3oc4ccccc4c3c2)COc2ccc(Br)cc21`, the logP in series [1] was found to be 4.51. This compound also came in with an MIC in series [2] of 12.5 µg/mL (≈ 30.8 µM).

`O=C1/C(=C/c2ccc3oc4ccccc4c3c2)COc2ccc3ccccc3c21` yielded a lipophilicity (logP) in series [1] of 4.68. Further, in series [2], the MIC stood at 25 µg/mL (≈ 66.4 µM).

`O=C1/C(=C/c2ccc3oc4ccccc4c3c2)COc2c1ccc1ccccc21` returned a lipophilicity (logP) in series [1] of 4.68. The MIC in series [2] stood at 25 µg/mL (≈ 66.4 µM).

`O=C1/C(=C/c2ccc3oc4ccccc4c3c2)COc2ccc3oc4ccccc4c3c21` gave a logP in series [1] of 4.35. Besides, in series [2], inhibition of growth (MIC) required 25 µg/mL (≈ 60 µM).

Take `O=C1/C(=C/c2ccc3oc4ccccc4c3c2)COc2ccc3[nH]c4ccccc4c3c21`: the logP in series [1] came to 4.38. In series [2], this compound displayed an MIC of 25 µg/mL (≈ 60.2 µM).

In turn, `O=C1/C(=C/c2ccc3oc4ccccc4c3c2)COc2ccccc21` registered a logP in series [1] of 3.69. In series [2], the MIC was 25 µg/mL (≈ 76.6 µM).

As to `COc1ccc2c(c1)C(=O)/C(=C/c1ccc3oc4ccccc4c3c1)CO2`, the logP in series [1] stood at 3.56. The compound further displayed an MIC in series [2] of 25 µg/mL (≈ 70.2 µM).

In turn, `Cc1ccc2c(c1)C(=O)/C(=C/c1ccc3oc4ccccc4c3c1)CO2` had a logP in series [1] of 4.17. In series [2], this compound yielded an MIC of 25 µg/mL (≈ 73.4 µM).

For `CC[C@@H](CO)NCCN[C@@H](CC)CO` [ETHAMBUTOL], in series [2], the MIC turned out to be 3.13 µg/mL (≈ 15.3 µM).

`NNC(=O)c1ccncc1` [ISONIAZID] yielded an MIC in series [2] of 0.1 µg/mL (≈ 0.729 µM).

In turn, `NC(=O)c1cnccn1` [PYRAZINAMIDE] gave an MIC in series [2] of 50 µg/mL (≈ 406 µM).

For the origin of these results see ChEMBL document CHEMBL2203101, “Molecular hybridization of bioactives: synthesis and antitubercular evaluation of novel dibenzofuran embodied homoisoflavonoids via Baylis-Hillman reaction” (Bioorg Med Chem Lett, 2012).
